Consider 21 compounds from ChEMBL document CHEMBL3862030, “Identification of the minimum PAR4 inhibitor pharmacophore and optimization of a series of 2-methoxy-6-arylimidazo[2,1-b][1,3,4]thiadiazoles” (Bioorg Med Chem Lett, 2016).

For series [1], the target named is T1, Proteinase-activated receptor 4 (Homo sapiens, UniProt Q96RI0).
T1 sequence (Q96RI0 whole entry): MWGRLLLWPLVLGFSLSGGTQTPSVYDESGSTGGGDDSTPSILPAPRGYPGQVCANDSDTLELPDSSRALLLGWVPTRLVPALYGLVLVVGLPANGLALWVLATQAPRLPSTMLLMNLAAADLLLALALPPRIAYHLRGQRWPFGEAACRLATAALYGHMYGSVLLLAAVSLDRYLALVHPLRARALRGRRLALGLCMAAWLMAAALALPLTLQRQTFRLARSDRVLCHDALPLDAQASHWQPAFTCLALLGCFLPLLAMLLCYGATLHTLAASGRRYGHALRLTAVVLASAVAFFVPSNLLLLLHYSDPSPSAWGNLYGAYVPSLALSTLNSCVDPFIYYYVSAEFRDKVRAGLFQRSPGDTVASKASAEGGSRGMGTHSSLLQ
As to the kind of experiment: Antagonist activity at PAR4 in human platelets assessed as inhibition of activating peptide-induced PAC1 binding response preincubated for 20 mins followed by agonist addition for 20 mins by FITC-based flow cytometric analysis. The method in brief: (§1)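 Human platelets were activated with 200 μM PAR4-AP. The read-outs were PAC-1 binding and P-selectin exposure, measured by flow cytometry.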
In general terms: A flow cytometer gives signals particle by particle.

Series [2] concerns the target T1, Proteinase-activated receptor 4. As to the kind of experiment: Antagonist activity at PAR4 in human platelets assessed as inhibition of gamma-thrombin-induced PAC1 binding response preincubated for 20 mins followed by agonist addition for 20 mins by FITC-based flow cytometric analysis. The method in brief:
(§2)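 Human platelets were stimulated with γ-thrombin at 100 nM. Activation was read by flow cytometry as PAC-1 binding and P-selectin surface expression.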

The nature of series [3]: Intrinsic clearance in rat liver microsomes at 1 uM preincubated for 5 mins followed by NADPH addition measured after 3 to 45 mins by LC/MS/MS analysis. In kind it is ADME. The following applies: read-out: CLH. (In general: Microsomes from liver hold many membrane-bound enzymes, among them those of drug oxidation.)
Series [4] is described as follows: Fraction unbound in rat plasma at 5 uM after 4 hrs by equilibrium dialysis method. Type of series: ADME, cell-free. A general note: In equilibrium dialysis only unbound substance equilibrates across the membrane.
The nature of series [5]: Lipophilicity, log P of the compound. In kind it is physicochemical. The conditions noted are these: octanol/water.
In series [6] the target is T2, Proteinase-activated receptor 4 (Homo sapiens) (UniProt Q96RI0).
T2 sequence (whole entry): T1 sequence (Q96RI0 whole entry)
The conditions noted are these: 31.6 to 316 nM.

Series [7] can be described thus: Intrinsic clearance in human liver microsomes at 1 uM preincubated for 5 mins followed by NADPH addition measured after 3 to 45 mins by LC/MS/MS analysis. Type of series: ADME. The following applies: read-out: CLH.
The test system of series [8] is Platelet. As to the kind of experiment: Antiplatelet activity in human platelets assessed as inhibition of gamma thrombin-induced aggregation at 316 nM to 3.16 uM preincubated for 20 mins followed by gamma thrombin addition measured for 10 mins by aggregometer. Type of series: functional, cell-based. The method in brief:
(§3)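 Aggregation was monitored for 10 min, with final % aggregation taken at that point. Data are means±SEM of at least three independent experiments, compared to controls by paired t-test.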

Series [9] in a line: Fraction unbound in human plasma at 5 uM after 4 hrs by equilibrium dialysis method. Type of series: ADME, cell-free.
Series [10] deals with Platelet. In words: Antiplatelet activity in human platelets assessed as inhibition of activating peptide-induced aggregation at 100 to 316 nM preincubated for 20 mins followed by activating peptide addition measured for 10 mins by aggregometer. In kind it is functional, cell-based. The conditions noted are these: 316 nM to 1 uM, in the assay text read “316 nM to 1 uM” for “100 to 316 nM”. Summed up:
as §3

The target of series [11] is T1, Proteinase-activated receptor 4. In words: Antagonist activity at PAR4 (unknown origin) assessed as inhibition of gamma-thrombin-induced receptor activation.
The target is the same in series [12]. As to the kind of experiment: Antagonist activity at PAR4 (unknown origin) assessed as inhibition of activating peptide-induced receptor activation.
The nature of series [13]: Fraction unbound in rat plasma. In kind it is ADME, cell-free.
The nature of series [14]: Fraction unbound in human plasma. Type of series: ADME, cell-free.
Series [15] addresses T1, Proteinase-activated receptor 4. In words: Antagonist activity at PAR4 in human platelets assessed as inhibition of gamma-thrombin-induced P-selectin activation. The method in brief: as §2
The subject of series [16] is Platelet. In words: Antiplatelet activity in human platelets assessed as inhibition of activating peptide-induced aggregation at 316 to 1000 nM preincubated for 20 mins followed by activating peptide addition measured for 10 mins by aggregometer. Type of series: functional, cell-based. The method in brief:
as §3

For series [17], the target named is T1, Proteinase-activated receptor 4. In words: Antagonist activity at PAR4 in human platelets assessed as inhibition of activating peptide-induced P-selectin activation. The method in brief: as §1
For series [18], the target named is T3, Proteinase-activated receptor 1 (Homo sapiens, UniProt P25116).
T3 sequence (P25116 whole entry): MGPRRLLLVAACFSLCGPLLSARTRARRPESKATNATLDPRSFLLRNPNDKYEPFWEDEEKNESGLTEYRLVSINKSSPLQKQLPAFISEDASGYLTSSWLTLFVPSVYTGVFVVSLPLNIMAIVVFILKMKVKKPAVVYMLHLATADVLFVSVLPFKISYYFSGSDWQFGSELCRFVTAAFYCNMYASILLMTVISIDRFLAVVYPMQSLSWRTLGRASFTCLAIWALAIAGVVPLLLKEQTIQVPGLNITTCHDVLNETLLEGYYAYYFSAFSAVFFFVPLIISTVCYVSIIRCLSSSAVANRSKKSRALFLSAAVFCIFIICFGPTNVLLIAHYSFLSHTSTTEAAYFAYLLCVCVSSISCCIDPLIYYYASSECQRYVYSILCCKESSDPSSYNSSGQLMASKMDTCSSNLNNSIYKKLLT
As to the kind of experiment: Antagonist activity at PAR1 in human platelets assessed as inhibition of activating peptide-induced P-selectin activation.

In series [19] the test system is Platelet. In words: Antiplatelet activity in human platelets assessed as inhibition of gamma thrombin-induced aggregation at 10 uM preincubated for 20 mins followed by gamma thrombin addition measured for 10 mins by aggregometer. Type of series: functional, cell-based. Summed up:
as §3

The target in series [20] is T2, Proteinase-activated receptor 4 (Homo sapiens). In words: Ratio of IC50 for PAR4 in human platelets assessed as inhibition of gamma-thrombin-induced PAC1 binding response to IC50 for PAR4 in human platelets assessed as inhibition of activating peptide-induced PAC1 binding response.
The target of series [21] is T3, Proteinase-activated receptor 1. As to the kind of experiment: Antagonist activity at PAR1 in human platelets assessed as inhibition of activating peptide-induced PAC1 binding response.
The target in series [22] is T2, Proteinase-activated receptor 4 (Homo sapiens). The following applies: 31.6 to 1000 nM.

pIC50: −log10 of the molar value. Active and inactive are the calls of the source. The calls are words filed in the database; no cut-off is given here.

`COc1nn2cc(-c3ccccc3Cl)nc2s1`: the negative-log IC50 (pIC50) (usually −log10 of the IC50, conventionally taken in molar units) in series [1] is 6.36.

For the compound `COc1nn2cc(-c3cc(C(F)(F)F)cc(C(F)(F)F)c3)nc2s1`, the pIC50 in series [2] was 5.25.

With `COc1nn2cc(-c3ccc(O)cc3)nc2s1`, the pIC50 in series [1] is under 5.00.

For `COc1nn2cc(-c3ccc(C(F)(F)F)cc3)nc2s1`, the results for the CLint scaled at 1 µM in series [3] and in [7] were 46.3 to 58.3 mL/min/kg and 13.6 to 19.9 mL/min/kg, respectively. The Fu in [4] and in series [9] was 0.006 to 0.014 throughout. For the same compound, the log partition coefficient (logP) (usually a log measure of how a compound divides between an organic and an aqueous phase) in series [5] is given as over 4. Further, the inhibition result (in series [6]; with Platelet [8]; with Platelet [10]) was “Active” throughout.

Consider `COc1nn2cc(-c3cccc(F)c3)nc2s1`, for which the negative logarithm of the IC50 (pIC50) in series [1] was 6.17.

Take `COc1nn2cc(-c3ccccc3[N+](=O)[O-])nc2s1`: the negative logarithm of the IC50 (pIC50) in series [1] is 5.32.

For `COc1nn2cc(-c3cccc(Cl)c3)nc2s1`, the pIC50 was under 5.00 in series [2] and 7.14 in series [1].

For the compound `COc1nn2cc(-c3ccc(S(C)(=O)=O)cc3)nc2s1`, in [1], the pIC50 is 5.92.

Take `COc1nn2cc(-c3ccc(C)cc3)nc2s1`: the pIC50 in series [1] was 7.24.

As for `COc1nn2cc(-c3ccc(OC(F)(F)F)cc3)nc2s1`, the values for the CLint scaled at 1 µM in [3] and in [7] were 46.3 to 58.3 mL/min/kg and 13.6 to 19.9 mL/min/kg, respectively. In addition, the Fu in [4] and in [9] was 0.006 to 0.014 each time. Besides, the lipophilicity (logP) in series [5] is over 4. The inhibition entry (in [6]; in the series with Platelet [8]; in the series with Platelet [10]) was “Active” each time.

Consider `COc1nn2cc(-c3ccccc3)nc2s1`, for which the pIC50 in series [1] is 6.12.

On to `COc1nn2cc(-c3cc4ccccc4o3)nc2s1`, for which the pIC50 in series [11] is 7.23; in series [12] it was 8.77.

In the case of `COc1nn2cc(-c3cccc([N+](=O)[O-])c3)nc2s1`, the pIC50 in series [1] was under 5.00.

In the case of `COc1nn2cc(-c3ccc(OC(F)F)cc3)nc2s1`, in series [2], the pIC50 was 5.60.

Consider `COc1cc(OCc2csc(-c3ccccc3)n2)c2cc(-c3cn4nc(OC)sc4n3)oc2c1`, for which the fraction unbound in series [13] and in [14] was under 0.001 each time.

Turning to `CNc1nn2cc(-c3c(F)cccc3F)nc2s1`, in series [1], the pIC50 is under 5.00.

Consider `COc1nn2cc(-c3cc4cc(OC(F)(F)F)ccc4n3C)nc2s1`, for which the pIC50 was 6.00 in [15]; 6.00 in [2]; 7.70 in series [17]; under 5.00 in series [18]; 7.68 to 7.70 in [1]; under 5.00 in series [21]. In addition, the inhibition entry with Platelet [16] and with Platelet [19] was “Active” throughout. Further, the Ratio IC50 in series [20] stood at 50.

Regarding `CN(C)c1nn2cc(-c3c(F)cccc3F)nc2s1`, the pIC50 in series [1] is 5.47.

For the compound `COc1nn2cc(-c3ccc(Cl)cc3)nc2s1`, the figures for the CLint scaled at 1 µM in [3] and in series [7] were 46.3 to 58.3 mL/min/kg and 13.6 to 19.9 mL/min/kg, respectively. For the same compound, the inhibition result (in series [22]; in the series with Platelet [16]; with Platelet [8]) was “Active” throughout. Further, the Fu in [4] and in [9] was 0.006 to 0.014 in each case. The lipophilicity (logP) in series [5] is recorded as over 4.

In the case of `COc1ccc(-c2cn3nc(OC)sc3n2)cc1`, the negative logarithm of the IC50 (pIC50) in [1] was 6.23.

In the case of `COc1nn2cc(-c3ccc(C#N)cc3)nc2s1`, the pIC50 in series [1] is 6.03.
